Experimental data taken from ChEMBL document CHEMBL3865820, “Bioactive Dibenzo-α-pyrone Derivatives from the Endophytic Fungus Rhizopycnis vagum Nitaf22” (J Nat Prod, 2016).
pIC50: −log10 of the molar value. ≈ marks a conversion by molar mass, not a printed value.

What was measured:
[1] = test system: Agrobacterium tumefaciens; assay: Antibacterial activity against Agrobacterium tumefaciens ATCC 11158 by broth dilution colorimetric assay; format: functional
Summary of the method: (§1)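 Modified broth dilution colorimetric assay in 96-well plates, run against a plant- and human-pathogen panel. Both MIC and median inhibitory concentration (IC50) were determined. Streptomycin sulfate served as the positive control.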

Bacillus subtilis [2] = assay: Antibacterial activity against Bacillus subtilis ATCC 11562 by broth dilution colorimetric assay; format: functional; summary of the method: as §1
[3] = test system: Pseudomonas amygdali pv. lachrymans; assay: Antibacterial activity against Pseudomonas lachrymans ATCC 11921 by broth dilution colorimetric assay; format: functional; summary of the method: as §1
[4] = Antibacterial activity against Ralstonia solanacearum ATCC 11696 by broth dilution colorimetric assay; format: functional, Ralstonia solanacearum K60-1
Summary of the method: (§2)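 Modified broth dilution colorimetric assay in 96-well plates, reporting both minimum inhibitory concentration (MIC) and median inhibitory concentration (IC50). Streptomycin sulfate served as positive control.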

[5] = test system: Staphylococcus haemolyticus; assay: Antibacterial activity against Staphylococcus haemolyticus ATCC 29970 by broth dilution colorimetric assay; format: functional; summary of the method: as §1
[6] = test system: Xanthomonas euvesicatoria; assay: Antibacterial activity against Xanthomonas vesicatoria ATCC 11633 by broth dilution colorimetric assay; format: functional; summary of the method: as §1
Pyricularia oryzae = assay: Antifungal activity against Magnaporthe oryzae assessed as inhibition of spore germination after 8 hrs by microscopic analysis; format: functional
Summary of the method: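 Spores taken from 7-day-old M. oryzae cultures (2 × 10^6 spores per mL). Compound in 10% aqueous ethanol was mixed 1:1 with the spore suspension on a concave slide and kept in a dark moist chamber at 25 °C for 8 h. Germination was counted by microscope. Inhibition % = [(Gc − Gt)/Gc] × 100 against 10% ethanol control, with triplicates. IC50 was obtained by linear regression; carbendazim served as positive control.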

[7] = Cytotoxicity against human HCT116 cells by MTT assay; format: functional, cell-based; settings: HCT-116
Summary of the method: (§3)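 Microculture tetrazolium (MTT) assay on a panel of human carcinoma cell lines: colon HCT-116, hepatocellular HepG2, gastric BGC-823, NSCLC NCI-H1650, ovarian A2780, melanoma A375, lung adenocarcinoma A549, breast MCF-7 and pancreatic Capan2. IC50 values are reported in μM.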

[8] = Cytotoxicity against human A375 cells by MTT assay; format: functional, cell-based; settings: A-375; summary of the method: as §3
[9] = Cytotoxicity against human A549 cells by MTT assay; format: functional, cell-based; summary of the method: as §3
[10] = Cytotoxicity against human MCF7 cells by MTT assay; format: functional, cell-based; summary of the method: as §3
[11] = Cytotoxicity against human Capan2 cells by MTT assay; format: functional, cell-based; settings: Capan-2; summary of the method: as §3
[12] = test system: Xanthomonas euvesicatoria; assay: Antibacterial activity against Xanthomonas vesicatoria ATCC 11633 after 24 hrs by MTT based broth dilution colorimetric assay; format: functional; settings: ATCC 11633, 24 h; summary of the method: as §2
[13] = test system: Agrobacterium tumefaciens; assay: Antibacterial activity against Agrobacterium tumefaciens ATCC 11158 after 24 hrs by MTT based broth dilution colorimetric assay; format: functional; settings: ATCC 11158, 24 h
Bacillus subtilis [14] = assay: Antibacterial activity against Bacillus subtilis ATCC 11562 after 24 hrs by MTT based broth dilution colorimetric assay; format: functional; settings: ATCC 11562, 24 h
[15] = test system: Pseudomonas amygdali pv. lachrymans; assay: Antibacterial activity against Pseudomonas lachrymans ATCC 11921 after 24 hrs by MTT based broth dilution colorimetric assay; format: functional; settings: ATCC 11921, 24 h; summary of the method: as §2
[16] = Cytotoxicity against human HepG2 cells by MTT assay; format: functional, cell-based; summary of the method: as §3
[17] = Cytotoxicity against human BGC823 cells by MTT assay; format: functional, cell-based; settings: BGC-823; summary of the method: as §3
[18] = Cytotoxicity against human NCI-H1650 cells by MTT assay; format: functional, cell-based; summary of the method: as §3
[19] = Cytotoxicity against human A2780 cells by MTT assay; format: functional, cell-based; summary of the method: as §3
[20] = Cytotoxicity against human HuCCa1 cells; format: functional, cell-based; settings: HuCC-A1
[21] = Cytotoxicity against human HepG2 cells; format: functional, cell-based
[22] = Cytotoxicity against human A549 cells; format: functional, cell-based
[23] = Cytotoxicity against human MOLT3 cells; format: functional, cell-based; settings: MOLT-3
[24] = Cytotoxicity against human HeLa cells; format: functional, cell-based
[25] = Cytotoxicity against human T47D cells; format: functional, cell-based
[26] = Cytotoxicity against human MDA-MB-231 cells; format: functional, cell-based
[27] = Cytotoxicity against human MRC5 cells; format: toxicity, cell-based

Compound	IC50 [1] [µg/mL]	MIC [1] [µg/mL]	IC50 (Bacillus subtilis [2]) [µg/mL]	MIC (Bacillus subtilis [2]) [µg/mL]	IC50 [3] [µg/mL]	MIC [3] [µg/mL]	IC50 [4] [µg/mL]	MIC [4] [µg/mL]	MIC [5] [µg/mL]	MIC [6] [µg/mL]	IC50 (Pyricularia oryzae) [µg/mL]	pIC50 [7]	pIC50 [8]	pIC50 [9]	pIC50 [10]	pIC50 [11]	pIC50 [16]	pIC50 [17]	pIC50 [18]	pIC50 [19]	also measured
CN[C@@H]1[C@H](O[C@H]2[C@H](O[C@H]3[C@H](O)[C@@H](O)[C@H](N=C(N)N)[C@@H](O)[C@@H]3N=C(N)N)O[C@@H](C)[C@]2(O)C=O)O[C@@H](CO)[C@H](O)[C@H]1O.CN[C@@H]1[C@H](O[C@H]2[C@H](O[C@H]3[C@H](O)[C@@H](O)[C@H](N=C(N)N)[C@@H](O)[C@@H]3N=C(N)N)O[C@@H](C)[C@]2(O)C=O)O[C@@H](CO)[C@H](O)[C@H]1O.O=S(=O)(O)O.O=S(=O)(O)O.O=S(=O)(O)O [STREPTOMYCIN SULFATE]	1.4	5	1.4	5	2.3	7.5	1.2	5	5	10	–	–	–	–	–	–	–	–	–	–	IC50 [5]: 1.4 µg/mL; IC50 [6]: 2.6 µg/mL
COC1=C(N)[C@](C)(O)c2c(oc(=O)c3c(O)cc(OC)cc23)C1=O	–	> 200	–	> 200	–	> 200	–	> 200	> 200	> 200	–	–	–	–	–	–	–	–	–	–	–
COc1cc(O)c2c(=O)oc3c(c2c1)[C@@](C)(O)C[C@@H](OC)[C@@]31C[C@@H](O)C(=O)O1	56.7 (≈ 145 µM)	100 (≈ 255 µM)	45.5 (≈ 116 µM)	75 (≈ 191 µM)	44.7 (≈ 114 µM)	100 (≈ 255 µM)	–	> 200	> 200	> 200	> 200	< 4.30	< 4.30	< 4.30	< 4.30	< 4.30	–	–	–	–	–
COC1=C[C@](C)(O)c2c(oc(=O)c3c(O)cc(OC)cc23)C1=O	–	> 200	–	> 200	–	> 200	–	> 200	> 200	> 200	82.1 (≈ 258 µM)	< 4.30	< 4.30	< 4.30	< 4.30	< 4.30	–	–	–	–	–
COc1cc(O)c2c(=O)oc3cc(O)cc(C)c3c2c1	–	–	–	–	–	–	–	–	–	–	–	< 4.30	< 4.30	4.15	< 4.30	< 4.30	–	–	–	–	IC50 [12]: 16.7 to 34.3 µg/mL (≈ 61.3 to 126 µM); IC50 [13]: 16.7 to 34.3 µg/mL (≈ 61.3 to 126 µM); IC50 (Bacillus subtilis [14]): 16.7 to 34.3 µg/mL (≈ 61.3 to 126 µM); IC50 [15]: 16.7 to 34.3 µg/mL (≈ 61.3 to 126 µM)
COc1cc(O)c2c(=O)oc3c(O)c(OC)cc(C)c3c2c1	–	> 200	–	> 200	–	> 200	–	> 200	> 200	> 200	> 200	< 5.00	–	–	–	–	< 5.00	< 5.00	< 5.00	< 5.00	–
COc1cc(O)c2c(=O)oc3c(c2c1)[C@@](C)(O)C(Cl)=C(O)C3=O	47.3 (≈ 140 µM)	100 (≈ 295 µM)	44.6 (≈ 132 µM)	100 (≈ 295 µM)	4.3 (≈ 12.7 µM)	25 (≈ 73.8 µM)	36.5 (≈ 108 µM)	50 (≈ 148 µM)	25 (≈ 73.8 µM)	100 (≈ 295 µM)	–	4.43	< 4.30	4.59	< 4.30	< 4.30	–	–	–	–	IC50 [5]: 7 µg/mL (≈ 20.7 µM); IC50 [6]: 52.5 µg/mL (≈ 155 µM)
COc1cc(O)c2c(=O)oc3cc(O)c(Cl)c(C)c3c2c1	–	–	–	–	–	–	–	–	–	–	–	< 4.30	< 4.30	< 4.30	< 4.30	< 4.30	–	–	–	–	IC50 [12]: 16.7 to 34.3 µg/mL (≈ 54.5 to 112 µM); IC50 [13]: 16.7 to 34.3 µg/mL (≈ 54.5 to 112 µM); IC50 (Bacillus subtilis [14]): 16.7 to 34.3 µg/mL (≈ 54.5 to 112 µM); IC50 [15]: 16.7 to 34.3 µg/mL (≈ 54.5 to 112 µM)
CC(=O)O[C@H]1C(=O)[C@@]2(C)[C@H]([C@H](OC(=O)c3ccccc3)[C@]3(O)C[C@H](OC(=O)[C@H](O)[C@@H](NC(=O)c4ccccc4)c4ccccc4)C(C)=C1C3(C)C)[C@]1(OC(C)=O)CO[C@@H]1C[C@@H]2O [PACLITAXEL]	–	–	–	–	–	–	–	–	–	–	–	8.40 to 9.05	7.66	7.64	9.22	7.77	7.92	8.48	7.17	7.42	–
COc1cc(O)c2c(=O)oc3c(O)c(OC)c(Cl)c(C)c3c2c1	15 (≈ 44.5 µM)	50 (≈ 148 µM)	22.4 (≈ 66.5 µM)	50 (≈ 148 µM)	16.4 (≈ 48.7 µM)	50 (≈ 148 µM)	24.2 (≈ 71.9 µM)	50 (≈ 148 µM)	50 (≈ 148 µM)	50 (≈ 148 µM)	> 200	< 5.00	–	–	–	–	< 5.00	< 5.00	< 5.00	< 5.00	IC50 [5]: 26.7 µg/mL (≈ 79.3 µM); IC50 [6]: 15.9 µg/mL (≈ 47.2 µM)
COc1cc(O)c2c(=O)oc3c(c2c1)[C@@](C)(O)C[C@H](OC)[C@@]31C[C@@H](O)C(=O)O1	–	> 200	–	> 200	–	> 200	–	> 200	> 200	> 200	–	–	–	–	–	–	–	–	–	–	–
Cc1c(Cl)c(O)cc2oc(=O)c3c(O)cc(O)cc3c12	16.3 (≈ 55.7 µM)	50 (≈ 171 µM)	18.6 (≈ 63.6 µM)	50 (≈ 171 µM)	–	> 200	12.4 (≈ 42.4 µM)	50 (≈ 171 µM)	> 200	75 (≈ 256 µM)	9.9 (≈ 33.8 µM)	< 5.00	–	–	–	–	< 5.00	< 5.00	< 5.00	< 5.00	IC50 [6]: 22.7 µg/mL (≈ 77.6 µM)
COC(=O)Nc1nc2ccccc2[nH]1 [CARBENDAZIM]	–	–	–	–	–	–	–	–	–	–	6.9 (≈ 36.1 µM)	–	–	–	–	–	–	–	–	–	–
Cc1cc(O)cc2oc(=O)c3c(O)cc(O)cc3c12 [ALTERNARIOL]	11.4 (≈ 44.1 µM)	50 (≈ 194 µM)	7 (≈ 27.1 µM)	50 (≈ 194 µM)	3.5 (≈ 13.6 µM)	25 (≈ 96.8 µM)	5.5 (≈ 21.3 µM)	25 (≈ 96.8 µM)	50 (≈ 194 µM)	25 (≈ 96.8 µM)	> 200	< 5.00	–	–	–	–	< 5.00	< 5.00	< 5.00	< 5.00	IC50 [5]: 7.9 µg/mL (≈ 30.6 µM); IC50 [6]: 4.9 µg/mL (≈ 19 µM)
COC1=C(Cl)[C@](C)(O)c2c(oc(=O)c3c(O)cc(OC)cc23)C1=O	–	> 200	21.6 (≈ 61.2 µM)	50 (≈ 142 µM)	–	> 200	–	> 200	> 200	> 200	12 (≈ 34 µM)	5.38	–	–	–	–	5.23	5.11	5.49	5.44	pIC50 [20]: 4.90 to 5.96; pIC50 [21]: 4.90 to 5.96; pIC50 [22]: 4.90 to 5.96; pIC50 [23]: 4.90 to 5.96; pIC50 [24]: 4.90 to 5.96; pIC50 [25]: 4.90 to 5.96; pIC50 [26]: 4.90 to 5.96; pIC50 [27]: 4.90 to 5.96
